Active and inactive are the calls of the source. The calls are words filed in the database; no cut-off is given here.
What was measured:
[1] = biological target: T1, Telomerase reverse transcriptase (Homo sapiens, UniProt O14746); assay: Inhibition of human recombinant telomerase activity in rabbit reticulocytes at 50 uM after 90 mins by telomerase assemblage gel electrophoresis; type: cell-based
Procedure, shortened: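 Assembly format: hTERT translated in rabbit reticulocyte lysate was incubated 1.5 h with in vitro transcribed hTER in the presence of inhibitor. Activity was then read by direct primer extension, with products resolved by gel electrophoresis and imaged by phosphorimaging. Products were normalized to a 100 nt 32P-labeled oligonucleotide loading control, and percent activity was calculated against a DMSO carrier control.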

[2] = biological target: T1, Telomerase reverse transcriptase; assay: Inhibition of human recombinant telomerase activity in rabbit reticulocytes after 90 mins by telomerase assemblage gel electrophoresis; type: cell-based
Procedure, shortened: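 hTERT translated in rabbit reticulocyte lysate, then incubated 1.5 h with in vitro transcribed hTER in the presence of inhibitor (DMSO carrier). Activity was read by direct primer extension, with products resolved on gel and phosphorimaged. Signal was normalized to a 100 nt 32P-labeled DNA loading control, and percent activity was taken versus the DMSO-only control.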

[3] = biological target: T1, Telomerase reverse transcriptase; details: 50 uM
[4] = biological target: T1, Telomerase reverse transcriptase; assay: Inhibition of pre-assembled human recombinant telomerase activity in rabbit reticulocytes after 90 mins by gel electrophoresis method based direct primer extension assay; type: cell-based
Procedure, shortened: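 Telomerase was first reconstituted in rabbit reticulocyte lysate from hTERT and hTER, then assayed post-assembly by direct primer extension with inhibitor present. Products were gel-resolved, phosphorimaged and normalized to a 32P-labeled 100 nt oligonucleotide loading control. Percent activity was taken relative to the DMSO carrier control.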

[5] = biological target: T1, Telomerase reverse transcriptase; details: 50 uM; remark: listed apart in the source
[6] = biological target: T1, Telomerase reverse transcriptase; details: 50 uM; remark: listed apart in the source
[7] = Induction of ROS generation assessed as hydrogen peroxide production in PBS buffer at 20 uM in presence of 5 nM of DTT in presence of 30U catalase; type: physicochemical; details: in the assay text read “5 mM of DTT” for “5 nM of DTT”
Procedure, shortened: (§1)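 Compound at 20 µM incubated in PBS for set times under three conditions: no DTT, with 5 mM DTT, or with 5 mM DTT plus 30 U catalase. Hydrogen peroxide was measured with a commercial hydrogen peroxide kit. Two independent experiments; mean and standard deviation reported.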

[8] = Cytotoxicity against telomerase negative human GM847 cells after 96 hrs by SRB assay; type: functional, cell-based; details: GM847, 96 h
MCF7 = assay: Cytotoxicity against telomerase positive human MCF7 cells after 96 hrs by SRB assay; type: functional, cell-based; details: MCF7, 96 h
PC-3 = assay: Cytotoxicity against telomerase positive human PC3 cells after 96 hrs by SRB assay; type: functional, cell-based; details: PC-3, 96 h
[9] = Induction of ROS generation assessed as hydrogen peroxide production in PBS buffer at 20 uM in presence of 5 nM of DTT; type: physicochemical; details: in the assay text read “5 mM of DTT” for “5 nM of DTT”, TDE = time-dependent effect; procedure, shortened: as §1
[10] = Induction of ROS generation assessed as hydrogen peroxide production in PBS buffer at 20 uM in absence of DTT; type: physicochemical; procedure, shortened: as §1
[11] = biological target: T1, Telomerase reverse transcriptase; details: MCF7, 3 uM
SAOS-2 = assay: Cytotoxicity against telomerase negative human Saos2 cells after 96 hrs by SRB assay; type: functional, cell-based; details: SAOS-2, 96 h

T1 sequence (O14746 whole entry): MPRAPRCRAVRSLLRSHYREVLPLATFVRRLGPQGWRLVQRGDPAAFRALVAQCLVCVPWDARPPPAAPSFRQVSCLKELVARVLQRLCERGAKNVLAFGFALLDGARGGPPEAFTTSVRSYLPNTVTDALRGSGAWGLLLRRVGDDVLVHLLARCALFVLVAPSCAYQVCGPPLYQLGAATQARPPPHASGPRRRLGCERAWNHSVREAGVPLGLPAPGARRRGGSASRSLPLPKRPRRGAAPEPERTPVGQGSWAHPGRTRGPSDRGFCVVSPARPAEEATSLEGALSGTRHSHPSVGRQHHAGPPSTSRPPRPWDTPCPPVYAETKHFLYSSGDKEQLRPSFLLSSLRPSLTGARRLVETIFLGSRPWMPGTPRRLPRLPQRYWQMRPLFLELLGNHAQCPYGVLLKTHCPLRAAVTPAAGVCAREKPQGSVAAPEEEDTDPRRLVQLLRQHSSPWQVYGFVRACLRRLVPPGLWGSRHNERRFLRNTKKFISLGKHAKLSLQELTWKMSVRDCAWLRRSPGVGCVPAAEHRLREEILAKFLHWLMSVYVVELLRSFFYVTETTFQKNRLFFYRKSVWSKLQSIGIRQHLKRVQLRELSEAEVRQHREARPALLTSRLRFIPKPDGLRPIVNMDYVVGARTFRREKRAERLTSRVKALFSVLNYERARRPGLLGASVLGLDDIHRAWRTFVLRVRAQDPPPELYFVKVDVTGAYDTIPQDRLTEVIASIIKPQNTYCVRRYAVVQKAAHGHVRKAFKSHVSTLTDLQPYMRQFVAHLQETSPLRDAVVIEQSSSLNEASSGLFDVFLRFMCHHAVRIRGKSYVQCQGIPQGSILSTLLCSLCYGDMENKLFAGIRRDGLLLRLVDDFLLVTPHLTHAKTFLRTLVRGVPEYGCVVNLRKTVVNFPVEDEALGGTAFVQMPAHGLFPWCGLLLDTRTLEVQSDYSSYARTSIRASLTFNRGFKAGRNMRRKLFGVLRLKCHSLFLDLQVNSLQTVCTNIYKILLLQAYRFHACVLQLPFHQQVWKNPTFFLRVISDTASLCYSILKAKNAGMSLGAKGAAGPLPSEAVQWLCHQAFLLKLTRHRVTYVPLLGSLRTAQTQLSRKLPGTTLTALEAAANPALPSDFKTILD

Work on `C[C@H]1COC2=C1C(=O)C(=O)c1c2ccc2c1CCCC2(C)C` yielded an inhibition [1] of 75%.
With `Cc1coc2c1C(=O)C(=O)c1c-2ccc2c(C)cccc12` the inhibition [1] was 65%.
With `Cc1cccc2c1ccc1c3occ(C)c3c(=O)oc21` the inhibition [1] was 25%.
In the case of `O=C1C(=O)c2ccccc2-c2ccccc21` [9,10-PHENANTHRENEQUINONE], the IC50 [2] is reported as 5000 nM, the inhibition [3] is reported as greater than 95% and the IC50 [4] is reported as 500 nM. For the same compound, the inhibition [5] was “inactive” and the inhibition [6] was 35%.
In the case of `Cc1coc2c1C(=O)C(=O)c1c-2ccc2c1CCCC2(C)C` [TANSHINONE IIA], the Activity [7] is reported as “Not Active”, the EC50 [8] is reported as greater than 20000 nM and the EC50 (MCF7) is reported as 900 nM. It also gave an IC50 [2] of 5000 nM, an EC50 (PC-3) of 1200 nM and an IC50 [4] of 500 nM. The Activity [9] was “tde”, the inhibition [1] was 75% and the Activity [10] was “Not Active”. The inhibition [11] was 50% and the EC50 (SAOS-2) was greater than 20000 nM.

— ChEMBL document CHEMBL2157942, “ortho-Quinone tanshinones directly inhibit telomerase through an oxidative mechanism mediated by hydrogen peroxide” (Bioorg Med Chem Lett, 2011)
